For one data set, the system named is HT-29. In words: Growth inhibition against human HT-29 cells after 72 hrs by inverted microscopy. The class given is functional. Conditions: HT-29, 72 h. The procedure, abridged: (§1)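 Cells seeded at 2×10^4 cells/well in MEM10FCS containing compound at the test concentrations and exposed continuously for 72 h at 37 °C, 10% CO₂, 98% humidity. Untreated control wells were counted daily to confirm exponential growth. Cells were stained with crystal violet and inspected by inverted microscope, and inhibition was judged against controls. GI50 (50% growth inhibition) is the mean of duplicate wells.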

The nature of data set [1]: Growth inhibition against human LoVo/DX cells after 72 hrs by inverted microscopy. The class given is functional. The procedure, abridged: as §1
A short description of data set [2]: Toxicity in RBC (unknown origin) assessed as hemolysis at 139 uM. Format: cell-based. Conditions: erythrocyte.
Data set [3] in a line: Cytotoxicity against human HepG2 cells after 24 hrs by MTT assay. The class given is cell-based. Summed up:
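Hep G2A16 hepatoma cells kept in RPMI1640 with 5% FBS and gentamicin, trypsinised and plated at 4×10^4 cells/well, then left 18 h at 37 °C before dosing. Compounds were given in triplicate at four serial-dilution concentrations starting at 1000 µg/mL, with final DMSO 0.01%, for 24 h at 37 °C. MTT (6 mg/mL in PBS) was added for 1 h 30 min, solubilised in DMSO and read at 570 nm. Cytotoxic concentration was taken from the dose–response curve.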
(Tetrazolium dyes change colour on reduction, which living cells bring about.)

Data set [4] is described as follows: Selectivity index, ratio of CC50 for human HepG2 cells to IC50 for chloroquine-resistant Plasmodium falciparum W2 infected in human erythrocytes. Format: functional. The procedure, abridged: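 HepG2 hepatoma cells in RPMI1640 with 5% FBS, 4×10^4 cells/well, allowed 18 h at 37 °C. Four serial dilutions from 1000 µg/mL, final DMSO 0.01%, in triplicate, for 24 h at 37 °C. Cytotoxic concentration taken from the dose–response curve, then divided by the antiplasmodial IC50.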

In a further data set the test system is Plasmodium falciparum. In words: Antiplasmodial activity against chloroquine-resistant Plasmodium falciparum W2 infected in human erythrocytes assessed as inhibition of parasite growth after 24 hrs by [3H]hypoxanthine incorporation assay. The class given is functional, organism-based. Summed up: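 Ring-stage parasites, sorbitol-synchronised, in human O-negative erythrocytes in RPMI with 10% human plasma; plated at 1% parasitemia, 1% haematocrit. Compounds diluted from DMSO stocks in hypoxanthine-free medium, final DMSO 0.002%. After 24 h, [3H]-hypoxanthine (0.5 μCi/well) added for another 18 h at 37 °C. Incorporation compared with drug-free controls, IC50 by linear interpolation. Three experiments, each in triplicate.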

For another data set, the system named is LoVo. The experiment in a line: Growth inhibition against human LoVo cells after 72 hrs by inverted microscopy. The class given is functional. Summed up:
as §1

The subject of the next data set is HeLa. The experiment in a line: Growth inhibition against human HeLa cells after 72 hrs by inverted microscopy. Format: functional. The procedure, abridged: as §1
Data set [5] can be described thus: Growth inhibition against human IGROV cells after 72 hrs by inverted microscopy. Format: functional. Summed up: as §1
The nature of data set [6]: Growth inhibition against human IGROV-ET cells after 72 hrs by inverted microscopy. The class given is functional. Summed up: as §1
For a further data set, the system named is K562. In words: Growth inhibition against human K562 cells after 72 hrs by inverted microscopy. The class given is functional. The note with it: K562, 72 h. Summed up:
as §1

The test system of another data set is PANC-1. The experiment in a line: Growth inhibition against human PANC1 cells after 72 hrs by inverted microscopy. Format: functional. The note with it: PANC-1, 72 h. Summed up:
as §1

The source of these data is ChEMBL document CHEMBL2331420, “Synthesis, cytotoxicity and antiplasmodial activity of novel ent-kaurane derivatives” (Eur J Med Chem, 2013).

Each structure is given as a SMILES string.

For the compound `COC(=O)[C@]1(C)CCC[C@]2(C)[C@@H]1CC[C@@]13C[C@H](C[C@H]4O[C@]412)[C@]1(CO1)C3`, the GI50 (in the data set on HT-29; in data set [1]; in the data set on LoVo; with HeLa; in [5]; in [6]) was more than 8.66 µM in each case. In addition, the GI50 in the data set on K562 and with PANC-1 was more than 8.66 µM in each case. Moreover, the Activity entry in [2] is reported as “Toxic”. Further, the CC50 (usually the concentration that lowers cell viability or growth by half) at 24 h in [3] is 810 µM. Moreover, in data set [4], the “Ratio CC50/IC50” value was determined as 117.4. The IC50 (in general, the concentration that inhibits the measured activity by half) in the data set on Plasmodium falciparum worked out at 6.9 µM.
